# Compound activity from PubChem.
# Rows were chosen to be rich in hits. Some 2.6% of all compounds tested hit in one or more screens of this group.
# RAD54 inh = inhibitors of human RAD54 branch migration, primary screen, biochemical, fluorescence, single point; inhibition, % at 10.4 µM; DNA repair and recombination protein RAD54-like (Homo sapiens), Q92698; AID 602329, 2012; RAD54 Holliday junction branch migration, FAM/BHQ fluorescence; 360,000 compounds, 0.14% hits;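 active means mean normalized replicate activity at least 40 and at least half of replicates scoring 40 or more; inconclusive means only one of the two criteria met; inactive means mean below 40 and under half of replicates reaching 40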;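 further: 0% = median of neutral control wells and 100% = median of positive control wells; inhibitors cause a drop in the FAM fluorescence signal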
# RAD52 anneal inh = RAD52 DNA annealing inhibitors, primary screen, biochemical, FRET, single point, set 2; inhibition, % at 18.7 µM; 360,000 compounds, 0.46% hits; recombinant RAD52 DNA annealing, FRET fluorescence; DNA repair protein RAD52 homolog (Homo sapiens), P43351;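 active means every replicate showing at least 50% inhibition; inconclusive means mean inhibition at least 50% but not in every replicate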
# AF4-AF9 inh = inhibitors of AF4 peptide binding to AF9, primary screen, biochemical, AlphaScreen, biotin-AF4 peptide, FLAG-AF9, single point; Protein AF-9 (Homo sapiens), P42568; inhibition, % at 10 µM; 350,000 compounds, 0.47% hits; AID 651704, 2012;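 active means every replicate reaching a set inhibition limit, whatever the replicate mean, cut at about 25% in these data; inconclusive means mean inhibition reaches that limit but some replicates miss it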;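 further: 0% = plate neutral control median and 100% = total signal loss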
# rRNA inh HTS = reduced GFP signal of wild-type E. coli, primary screen, bacterial rRNA inhibitor project, GFP/RFP fluorescence, OD600, single point; 350,000 compounds, 1.6% hits; GFP signal change (wild-type ribosome), % (concentration not given with the values); E. coli WT GFP vs humanized-ribosome RFP mutants, 24 h; active compounds read low; DMSO median 0, no signal -100;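 active means significant combined selectivity score with lowered wild-type GFP, culture density cut under 30%, mutant RFP and density less affected; inactive means any of these conditions unmet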
# E-selectin induc = E-selectin induction in HUVECs, primary screen, imaging, HUVEC, immunofluorescence imaging, single point; 260,000 compounds, 0.37% hits; normalized: neutral wells 0, TNF-alpha wells 100; activation, % at 7.58 µM;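 active means mean E-selectin-positive cell signal at least 10% of the positive control, reached in at least 60% of replicates, without over 20% cell loss; inconclusive means no rule given, readout overlaps actives, possibly toxicity-flagged; inactive means the rest, including those meeting only one limit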
# Target sequence (P16581 whole entry, looked up): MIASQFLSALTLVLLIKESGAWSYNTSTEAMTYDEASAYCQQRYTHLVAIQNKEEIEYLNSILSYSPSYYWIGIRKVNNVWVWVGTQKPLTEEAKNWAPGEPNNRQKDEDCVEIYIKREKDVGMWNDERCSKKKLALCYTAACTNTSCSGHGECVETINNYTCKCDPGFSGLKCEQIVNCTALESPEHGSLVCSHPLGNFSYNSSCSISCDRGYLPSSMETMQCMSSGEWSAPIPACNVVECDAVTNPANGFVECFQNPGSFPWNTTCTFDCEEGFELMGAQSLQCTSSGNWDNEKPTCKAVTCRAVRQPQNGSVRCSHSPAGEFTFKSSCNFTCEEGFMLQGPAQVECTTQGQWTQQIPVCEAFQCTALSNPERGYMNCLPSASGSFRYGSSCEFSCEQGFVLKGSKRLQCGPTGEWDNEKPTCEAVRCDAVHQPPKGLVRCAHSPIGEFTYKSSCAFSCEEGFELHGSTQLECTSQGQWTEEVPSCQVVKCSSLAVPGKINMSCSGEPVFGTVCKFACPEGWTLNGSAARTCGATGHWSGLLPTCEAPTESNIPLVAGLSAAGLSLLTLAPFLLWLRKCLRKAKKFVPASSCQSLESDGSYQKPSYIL
#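 assay system = HUVEC, human umbilical vein endothelial cells | input = 3,000 HUVEC seeded per well | medium = EGM-2 growth medium on 0.1% gelatin-coated wells | dosing = one compound dose added by pin transfer | signal = immunofluorescence imaging | read-out basis = % PE-positive cells | control set = TNF-alpha, DMSO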
# GSIS activator = GLuc luminescence reporter in INS-1E cells, primary screen for activators of glucose-dependent secretion of insulin. 370,000 compounds, 0.61% hits. INS-1E GLuc reporter insulin secretion, 2-3 h. activation, % at 16.6 µM;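 active means lowest replicate activation of at least 40%, so every replicate reaches that level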;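 further: 0% = median of neutral control wells and 100% = median of IBMX positive control wells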
# AID977621 = growth inhibition of wild-type GFP E. coli, dose response, H69 mutant RFP, cherry-pick; shares compounds with rRNA inh HTS; 1,900 tested, under 10 active; activity change, negative = inhibition at 50 µM; E. coli wild-type GFP strain growth, fluorescence, 24 h;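 active means Wild-type ribosome reporter drop at least double the humanized mutant ribosome reporter drop, growth loss under a set limit; inconclusive means no clear call, values can overlap the other calls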;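 further: wild-type GFP and H69 mutant RFP strains grown together 50/50 in each well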
# AID977628 = E. coli growth inhibition, wild-type GFP versus h24 humanized RFP strain, dose response, h24 mutant RFP vs wild-type GFP, cherry-pick; E. coli WT GFP strain growth, fluorescence, 24 h; activity change, negative = inhibition at 50 µM; shares compounds with rRNA inh HTS; 1,900 tested, under 10 active;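 active means compound lowering the normal-ribosome reporter at least twice as much as the humanized-ribosome reporter, growth loss under a set limit; inconclusive means no clear call, values can overlap the other calls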;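 further: wild-type GFP and h24 humanized RFP strains co-cultured 1 to 1 per well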
# Starred values were filed as active, the others as inactive; ? = inconclusive; · = no result shown.
SMILES,RAD54 inh,RAD52 anneal inh,AF4-AF9 inh,rRNA inh HTS,E-selectin induc,GSIS activator,AID977628,others
COc1cc(OC)c(C=CC(=O)c2ccccc2O)c(OC)c1,-2,-17,4,9,0,·,·,
COC(=O)c1ccc2nc(-c3cccc(Cl)c3)c(Cc3ccsc3)n2c1,-10,-16,-4,-9,1,4,·,
O=S(=O)(c1ccccc1)N1[C@@H]2CNC[C@H]1C2c1ccc(/C=C/c2ccccc2)cc1 (stereo partly specified),·,49,-2,-9,0,-11,·,
O=C(C[C@@H]1CC[C@@H]2[C@H](COC[C@H](O)CN2Cc2ccccc2F)O1)N1CCc2ccccc2C1,-1,-19,1,-19,0,-18,·,
O=[N+]([O-])c1cnc(Sc2ccncn2)s1,-1,-2,-2,5,1,-5,·,
CN(CC(=O)Nc1cccc(F)c1)C(=O)Cn1c(=O)oc2ccccc21,-6,-6,-3,-17*,·,11,-5,AID977621=-4.9
O=S(=O)(c1ccccc1F)N1CC[C@@H]2[C@H](CO)Nc3ccc(-c4cccc(F)c4)cc3[C@@H]21,2,3,7,0,0,5,·,
C[C@@H]1CCCCO[C@H](CN(C)Cc2ccc(C(F)(F)F)cc2)[C@H](C)CN([C@@H](C)CO)C(=O)c2cc(NC(=O)c3ccccc3)ccc2O1,4,-15,1,4,0,-23,·,
COc1ccc(N(CCC(=O)O)S(=O)(=O)c2ccc(C)cc2C)cc1,·,-16,1,-17*,1,-4,-9.3,AID977621=3.8
Cn1c(N)c(C(=O)COC(=O)CNC(=O)c2ccccc2)c(=O)n(C)c1=O,-11,-13,1,8,0,12,·,
CN(C(=O)c1ccc(F)cc1)c1ccc(OCC(=O)Nc2ccccc2C(=O)O)cc1,5,-9,-1,-14*,0,-14,?,AID977621=-0.79
O=C(O)c1cc(-c2cccs2)nn1-c1cccc(Cl)c1,3,-19,0,-33*,-1,0,?,AID977621=-8.6
COc1ccccc1S(=O)(=O)N[C@@H]1CC[C@@H](CCNC(=O)C2CCCCC2)O[C@H]1CO,-6,-3,-1,-1,0,-3,·,
CC(OC(=O)CCc1nc2ccccc2c(=O)[nH]1)C(=O)c1ccc(Br)cc1 (stereo unspecified),2,-30,7,-24*,·,-9,?,
COc1cc(-c2cc3nc(NCCc4ccncc4)ccn3n2)cc(OC)c1OC,12,-1,2,-18*,0,-6,?,
CC(OC(=O)CCc1c[nH]c2ccccc12)C(=O)c1ccccc1 (stereo unspecified),·,-13,4,-25*,7,-12,?,
Cc1noc(C)c1S(=O)(=O)N(Cc1ccccc1)C(C)C,8,-5,·,-19*,1,3,-6.8,AID977621=2.4
O=c1c(O)c(-c2ccccc2)oc2cc(O)cc(O)c12,4,-7,1,·,·,-14,·,
NNC(=O)c1ccc(COc2ccccc2)cc1,2,-4,0,5,1,-2,·,
CCNC(=O)C[C@@H]1CC[C@@H]2[C@H](COc3ccc(NC(=O)NC(C)C)cc3C(=O)N2C)O1,-3,-4,1,2,0,-8,·,
Cc1ccsc1C(=O)N1CCCC(C(=O)c2cc(F)ccc2F)C1 (stereo unspecified),9,8,-4,-16*,0,-6,?,
